Measurements of several laboratories.
Protocols differ between the studies behind these lines.
Observed: cell growth or viability

SMILES | cell line | assay | setting | endpoint | result
CCn1c(-c2nonc2N)nc2c(C#CC(C)(C)O)ncc(OC[C@H]3CCCNC3)c21 | UACC-903 | resazurin | 72 h | EC50 | 83 µM
COC(=O)COc1ccc(NC(=O)C2(c3ccccc3)CC2)cc1Br | U-937 | ATP luminescence | 72 h | GI50 | 6.1 µM
Cc1cc(=O)oc2ccc(-c3cc(-c4cccc(Cl)c4)nc(N)n3)c(O)c12 | KB | MTT | 2 µg/mL, 72 h | inhibition | 0%
C=CC(=O)N1CCC[C@@H](n2nc(-c3ccc(Oc4ccccc4)cc3)c3c(N)ncnc32)C1 | U-937 | ATP luminescence | 72 h | GI50 | 6.4 µM
COC(=O)COc1ccc(NC(=O)C2(c3cccc(C)c3)CC2)c(C)c1 | U-937 | ATP luminescence | 72 h | GI50 | 6.8 µM
C=CC(=O)N1CCC[C@@H](n2nc(-c3ccc(Oc4ccccc4)cc3)c3c(N)ncnc32)C1 | MINO | ATP luminescence | 72 h | GI50 | 6.31 µM
COc1cc(-c2ccc(-c3ccc(C(=N)N)nc3)s2)cc(OC)c1OC | IGROV-1 | SRB |  | GI50 | 2.63 µM
COC(=O)COc1ccc(NC(=O)C2(c3ccc(Cl)cc3)CC2)cc1Br | U-937 | ATP luminescence | 72 h | GI50 | 1.6 µM
Cc1cc(=O)oc2ccc(-c3cc(-c4ccc(Br)cc4)nc(N)n3)c(O)c12 | KB | MTT | 2 µg/mL, 72 h | inhibition | 0%
C=CC(=O)N1CCN(c2cc(-c3noc([C@@]4(C)CCCc5sc(N)c(C#N)c54)n3)nc(N3CCN(C)C[C@@H]3C)c2)CC1 | LS-513 |  | 5 days | EC50 | 4.7 µM
Cc1ccc(-c2cc(-c3ccc4oc(=O)cc(C)c4c3O)nc(N)n2)cc1 | KB | MTT | 8 µg/mL, 72 h | inhibition | 0%
COC(=O)COc1ccc(NC(=O)C2(c3ccc(F)cc3)CC2)cc1 | U-937 | ATP luminescence | 72 h | GI50 | 5.9 µM
Cc1cc(=O)oc2ccc(-c3cc(-c4ccccc4)nc(N)n3)c(O)c12 | KB | MTT | 8 µg/mL, 72 h | inhibition | 0%
COc1cc(Nc2nccc(-c3cnn4nc(OC)ccc34)n2)cc(C(F)(F)F)c1 | SNU1 | ATP luminescence |  | IC50 | 0.19 µM
